Tests used:
Staphylococcus aureus [1] = assay: Antibacterial activity against Staphylococcus aureus DSM1104 assessed as reduction in microbial growth preincubated for 60 mins under dark condition and measured after 20 to 24 hrs at room temperature by muller hinton broth based dilution assay; type: functional; details: time 20-24 hrs
Procedure, shortened: (§1)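 Bacteria grown overnight at 37 °C for 15−18 h in the dark, then set to 0.5 McFarland (read at 600 nm) and diluted 1:50 in Müller-Hinton broth to (2–8) × 10⁵ CFU/mL. Dark plate held at room temperature, then incubated at 37 °C. After 20−24 h, turbidity was read against the untreated growth control, with blanks subtracted. Compounds tested at ≥10 concentrations in biological triplicate.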

T-24 [2] = assay: Phototoxicity against human T24 cells assessed as reduction in cell growth preincubated with compound for 24 hrs followed by green light irradiation at 519 nm for 22 mins 23 sec and measured after 48 hrs by SRB assay; type: functional, cell-based; details: T-24, light or radiation study
Procedure, shortened: (§2)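 Cells (A549 2000, AGS 2500, T24 1500 per well) seeded in Opti-MEM with 2.4% FCS and dosed 24 h later at six concentrations, 25.0−0.3 μM. After a further 24 h, fresh medium was added and cells got green light (519±33 nm, 30.0 J/cm²). Then 48 h at 37 °C, 5% CO2. Read-out by TCA fixation, SRB stain and absorbance at 540 nm. EC50 from Hill fit with 95% CI.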

AGS [3] = assay: Phototoxicity against human AGS cells assessed as reduction in cell growth preincubated with compound for 24 hrs under dark condition and measured after 48 hrs by SRB assay; type: functional, cell-based; details: light or radiation study
Procedure, shortened: (§3)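 Dark control plate processed the same way: cells (A549 2000, AGS 2500, T24 1500 per well) in Opti-MEM with 2.4% FCS, dosed at 25.0−0.3 μM 24 h after seeding. Medium renewed after 24 h, then 48 h further at 37 °C, 5% CO2 without light. SRB read-out at 540 nm after TCA fixation. EC50 with 95% CI from variable-slope fit.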

Escherichia coli [4] = assay: Antibacterial activity against Escherichia coli DSM1103 assessed as reduction in microbial growth preincubated for 60 mins under dark condition followed by 428 to 530 nm light irradiation and measured after 20 to 24 hrs by muller hinton broth based dilution assay; type: functional; details: DSM1103, light or radiation study, time 21-25 hrs
Procedure, shortened: (§4)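 Bacterial inoculum set to 0.5 McFarland (600 nm) and diluted 1:50 in Müller-Hinton broth to (2–8) × 10⁵ CFU/mL. After 60 min dark preincubation the plate received H = 30 J/cm² from LED panels (468±27, 519±33, 478±22 or 523±33 nm). Incubated at 37 °C in the dark for 20−24 h. Turbidity read against growth control, blanks subtracted. ≥10 concentrations, biological triplicate.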

AGS [5] = assay: Phototoxicity against human AGS cells assessed as reduction in cell growth preincubated with compound for 24 hrs followed by green light irradiation at 519 nm for 22 mins 23 sec and measured after 48 hrs by SRB assay; type: functional, cell-based; details: light or radiation study; procedure, shortened: as §2
Candida albicans [6] = assay: Antifungal activity against Candida albicans 501670 assessed as reduction in microbial growth preincubated for 60 mins under dark condition followed by 428 to 530 nm light irradiation and measured after 20 to 24 hrs by muller hinton broth based dilution assay; type: functional; details: Candida albicans, 501670, light or radiation study; in the assay text read “RPMI-1640” for “muller hinton broth”; time 21-25 hrs
Procedure, shortened: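 Yeast set to 0.5 McFarland (530 nm), diluted 1:10 in double-strength RPMI-1640 to (0.5−2.5) × 10⁵ CFU/mL. Irradiated at H = 30 J/cm² after 60 min dark preincubation, then kept dark at 37 °C for 20−24 h. Growth inhibition by turbidity versus growth control, blanks subtracted. ≥10 concentrations in biological triplicate.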

AGS [7] = assay: Phototoxicity against human AGS cells assessed as reduction in cell growth preincubated with compound for 24 hrs followed by blue light irradiation at 468 nm for 7 mins 30 sec and measured after 48 hrs by SRB assay; type: functional, cell-based; details: light or radiation study
Procedure, shortened: (§5)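 Cells (A549 2000, AGS 2500, T24 1500 per well) seeded in Opti-MEM with 2.4% FCS. After 24 h, treated with 25.0−0.3 μM (six levels). After another 24 h, medium was replaced and cells got blue light (468±27 nm, 9.3 J/cm²). Held 48 h at 37 °C, 5% CO2, then TCA-fixed and SRB-stained, read at 540 nm. EC50 from variable-slope fit with 95% CI.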

Staphylococcus aureus [8] = assay: Antibacterial activity against Staphylococcus aureus DSM1104 assessed as reduction in microbial growth preincubated for 60 mins under dark condition followed by 428 to 530 nm light irradiation and measured after 20 to 24 hrs by muller hinton broth based dilution assay; type: functional; details: DSM1104, light or radiation study, time 21-25 hrs; procedure, shortened: as §4
A549 [9] = assay: Phototoxicity against human A549 cells assessed as reduction in cell growth preincubated with compound for 24 hrs under dark condition and measured after 48 hrs by SRB assay; type: functional, cell-based; details: A549, light or radiation study; procedure, shortened: as §3
T-24 [10] = assay: Phototoxicity against human T24 cells assessed as reduction in cell growth preincubated with compound for 24 hrs followed by blue light irradiation at 468 nm for 7 mins 30 sec and measured after 48 hrs by SRB assay; type: functional, cell-based; details: T-24, light or radiation study; procedure, shortened: as §5
A549 [11] = assay: Phototoxicity against human A549 cells assessed as reduction in cell growth preincubated with compound for 24 hrs followed by blue light irradiation at 468 nm for 7 mins 30 sec and measured after 48 hrs by SRB assay; type: functional, cell-based; details: A549, light or radiation study; procedure, shortened: as §5
Escherichia coli [12] = assay: Antibacterial activity against Escherichia coli DSM1103 assessed as reduction in microbial growth preincubated for 60 mins under dark condition and measured after 20 to 24 hrs at room temperature by muller hinton broth based dilution assay; type: functional; details: time 20-24 hrs; procedure, shortened: as §1
T-24 [13] = assay: Phototoxicity against human T24 cells assessed as reduction in cell growth preincubated with compound for 24 hrs under dark condition and measured after 48 hrs by SRB assay; type: functional, cell-based; details: T-24, light or radiation study; procedure, shortened: as §3
A549 [14] = assay: Phototoxicity against human A549 cells assessed as reduction in cell growth preincubated with compound for 24 hrs followed by green light irradiation at 519 nm for 22 mins 23 sec and measured after 48 hrs by SRB assay; type: functional, cell-based; details: A549, light or radiation study; procedure, shortened: as §2
Candida albicans [15] = assay: Antifungal activity against Candida albicans 501670 assessed as reduction in microbial growth preincubated for 60 mins under dark condition and measured after 20 to 24 hrs at room temperature by RPMI-1640 based dilution assay
Staphylococcus aureus [16] = assay: Antibacterial activity against Staphylococcus aureus DSM1104 assessed as reduction in microbial growth preincubated for 60 mins under dark condition followed by 478 nm light irradiation and measured after 20 to 24 hrs by muller hinton broth based dilution assay; type: functional; details: DSM1104, light or radiation study, time 21-25 hrs
Procedure, shortened: (§6)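 PhotoMIC (modified EUCAST broth microdilution): 0.5 McFarland suspensions diluted 1:50 in Mueller-Hinton broth (bacteria, 2–8 × 10⁵ CFU/mL) or 1:10 in double-strength RPMI-1640 (yeast, 0.5–2.5 × 10⁵ CFU/mL); ≥10 concentrations, biological triplicates; 60 min dark preincubation, then 30 J/cm² irradiation or dark duplicate plate; 37 °C, 20–24 h; turbidity versus growth control, blanks subtracted.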

Staphylococcus aureus [17] = assay: Antibacterial activity against Staphylococcus aureus DSM1104 assessed as reduction in microbial growth preincubated for 60 mins under dark condition followed by 530 nm light irradiation and measured after 20 to 24 hrs by muller hinton broth based dilution assay; type: functional; details: DSM1104, light or radiation study, time 21-25 hrs; procedure, shortened: as §6
Escherichia coli [18] = assay: Antibacterial activity against Escherichia coli DSM1103 assessed as reduction in microbial growth preincubated for 60 mins under dark condition followed by 428 nm light irradiation and measured after 20 to 24 hrs by muller hinton broth based dilution assay; type: functional; details: DSM1103, light or radiation study, time 21-25 hrs; procedure, shortened: as §6
AGS [19] = assay: Photo index, ratio of EC50 for human AGS cells killed in the absence of light to EC50 for human AGS cells killed after irradiation; type: functional
Procedure, shortened: (§7)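 SRB assay: cells seeded in Opti-MEM with 2.4% FCS, treated 24 h later with 0.3–25.0 μM, medium replaced after 24 h. Duplicate plates were irradiated with blue light (468 nm, 9.3 J/cm²) or green light (519 nm, 30.0 J/cm²), or kept dark, then held 48 h at 37 °C, 5% CO₂. EC50 from Hill fit; photoindex = EC50 dark / EC50 irradiated.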

Escherichia coli [20] = assay: Antibacterial activity against Escherichia coli DSM1103 assessed as reduction in microbial growth preincubated for 60 mins under dark condition followed by 478 nm light irradiation and measured after 20 to 24 hrs by muller hinton broth based dilution assay; type: functional; details: DSM1103, light or radiation study, time 21-25 hrs; procedure, shortened: as §6
Candida albicans [21] = assay: Antifungal activity against Candida albicans 501670 assessed as reduction in microbial growth preincubated for 60 mins under dark condition followed by 530 nm light irradiation and measured after 20 to 24 hrs by RPMI-1640 based dilution assay; details: Candida albicans, 501670, light or radiation study
Escherichia coli [22] = assay: Antibacterial activity against Escherichia coli DSM1103 assessed as reduction in microbial growth preincubated for 60 mins under dark condition followed by 530 nm light irradiation and measured after 20 to 24 hrs by muller hinton broth based dilution assay; type: functional; details: DSM1103, light or radiation study, time 21-25 hrs; procedure, shortened: as §6
Staphylococcus aureus [23] = assay: Antibacterial activity against Staphylococcus aureus DSM1104 assessed as reduction in microbial growth preincubated for 60 mins under dark condition followed by 428 nm light irradiation and measured after 20 to 24 hrs by muller hinton broth based dilution assay; type: functional; details: DSM1104, light or radiation study, time 21-25 hrs; procedure, shortened: as §6
T-24 [24] = assay: Photo index, ratio of EC50 for human T24 cells killed in the absence of light to EC50 for human T24 cells killed after irradiation; type: functional; procedure, shortened: as §7
A549 [25] = assay: Photo index, ratio of EC50 for human A549 cells killed in the absence of light to EC50 for human A549 cells killed after irradiation; type: functional; procedure, shortened: as §7
Candida albicans [26] = assay: Antifungal activity against Candida albicans 501670 assessed as reduction in microbial growth preincubated for 60 mins under dark condition followed by 428 nm light irradiation and measured after 20 to 24 hrs by RPMI-1640 based dilution assay; details: Candida albicans, 501670, light or radiation study
Candida albicans [27] = assay: Antifungal activity against Candida albicans 501670 assessed as reduction in microbial growth preincubated for 60 mins under dark condition followed by 478 nm light irradiation and measured after 20 to 24 hrs by RPMI-1640 based dilution assay; details: Candida albicans, 501670, light or radiation study

Row | MIC (Escherichia coli [12]) | MIC (Candida albicans [15]) | SMILES | MIC (Staphylococcus aureus [1]) | EC50 (AGS [3]) | EC50 (AGS [7]) | EC50 (A549 [9]) | EC50 (T-24 [10]) | EC50 (A549 [11]) | EC50 (T-24 [13]) | also measured
1 | > 105 µM | > 105 µM | COc1c(O)c(O)c2c(c1O)C(=O)c1cc(C)cc(O[C@@H]3O[C@H](CO)[C@@H](O)[C@H](O)[C@H]3O)c1C2=O | > 105 µM | > 25 µM | > 25 µM | > 25 µM | > 25 µM | > 25 µM | > 25 µM | EC50 (T-24 [2]): > 25 µM; MIC (Escherichia coli [4]): > 105 µM; EC50 (AGS [5]): > 25 µM; MIC (Candida albicans [6]): > 105 µM; MIC (Staphylococcus aureus [8]): > 105 µM; EC50 (A549 [14]): > 25 µM
2 | – | 0.22 µM | C[C@@H]1[C@H](O)[C@@H](C)/C=C/C=C/C=C/C=C/C=C/C=C/C=C/[C@H](O[C@@H]2O[C@H](C)[C@@H](O)[C@H](N)[C@@H]2O)C[C@@H]2O[C@](O)(C[C@@H](O)C[C@@H](O)[C@H](O)CC[C@@H](O)C[C@@H](O)CC(=O)O[C@H]1C)C[C@H](O)[C@H]2C(=O)O [AMPHOTERICIN B] | – | – | – | – | – | – | – | –
3 | 6.1 µM | – | O=C(N[C@H](CO)[C@H](O)c1ccc([N+](=O)[O-])cc1)C(Cl)Cl [CHLORAMPHENICOL] | – | – | – | – | – | – | – | –

Row | SMILES | MIC (Escherichia coli [12]) | MIC (Candida albicans [15]) | MIC (Staphylococcus aureus [1]) | EC50 (AGS [3]) | EC50 (AGS [7]) | EC50 (A549 [9]) | EC50 (T-24 [10]) | EC50 (A549 [11]) | EC50 (T-24 [13]) | also measured
4 | Cc1cc(O)c2c(c1)C(=O)c1cc(O)cc(O)c1C2=O [EMODIN] | > 92 µM | > 92 µM | > 92 µM | > 25 µM | 1.5 µM | 19 µM | 1.7 µM | 2.9 µM | > 25 µM | MIC (Staphylococcus aureus [16]): 1.85 µM; MIC (Staphylococcus aureus [17]): 11.1 µM; MIC (Escherichia coli [18]): 11.1 µM; Ratio EC50 (AGS [19]): >16; MIC (Escherichia coli [20]): > 92 µM; MIC (Candida albicans [21]): 46 µM; MIC (Escherichia coli [22]): > 92 µM; MIC (Staphylococcus aureus [23]): 1.85 µM; Ratio EC50 (T-24 [24]): >15; Ratio EC50 (A549 [25]): 7; MIC (Candida albicans [26]): 0.37 µM; MIC (Candida albicans [27]): 2.78 µM
